Measured values gathered from unrelated publications.
Lines come from different studies, so protocols differ.
TOP2A: DNA topoisomerase 2-alpha (TOP2A, Homo sapiens, UniProt P11388)
FLT3 ITD: Receptor-type tyrosine-protein kinase FLT3 (FLT3, Homo sapiens, UniProt P36888, ITD)
TNKS2: Poly [ADP-ribose] polymerase tankyrase-2 (TNKS2, Homo sapiens, UniProt Q9H2K2)
HTR2B: 5-hydroxytryptamine receptor 2B (HTR2B, Homo sapiens, UniProt P41595)

SMILES	target	observed	action	method	IC50 [nM]
CNc1cccc(Nc2nc(-c3ccncc3)nc3c2CNCC3)c1	TOP2A	enzyme activity	inhibitor		160000
C=CCn1c(=O)c2cnc(Nc3ccc(N4CCN(C)CC4)cc3)nc2n1-c1ccc2c(n1)[C@@](O)(CC)CC2	Serine/threonine-protein kinase PLK1 (PLK1, Homo sapiens, UniProt P53350)	target engagement in cells		BRET	> 10000
CN(C)CCNC(=O)c1ccc(-c2nc3ccc4[nH]ncc4c3c3c2CCCC3)c(F)c1	FLT3 ITD	enzyme activity	inhibitor		112
CC(C)(O)c1ccc(-c2nc3cc(NC(=O)c4cnc(OCc5ccccc5)nc4)ccc3c(=O)[nH]2)cc1	TNKS2	enzyme activity	inhibitor		16.3
CN(C)CCNC(=O)c1ccc(-c2nc3ccc4[nH]ncc4c3c3c2CCCCC3)cc1	Receptor-type tyrosine-protein kinase FLT3 (FLT3, Homo sapiens, UniProt P36888)	enzyme activity	inhibitor		48
Fc1cccc(Nc2nc(-c3ccncc3)nc3c2CNCC3)c1	TOP2A	enzyme activity	inhibitor		25000
CN1CCC(CNc2ccc3ncc(-c4cccc(OC(F)(F)F)c4)n3n2)CC1	HTR2B	calcium signal	antagonist		2810
CN(C)CCNC(=O)c1ccc(-c2nc3ccc4[nH]ncc4c3c3c2CCC3)cc1	FLT3 ITD	enzyme activity	inhibitor		659
CC(C)(O)c1ccc(-c2nc3cc(NC(=O)c4cnc(Oc5ccccc5)nc4)ccc3c(=O)[nH]2)cc1	TNKS2	enzyme activity	inhibitor		7.96
Cc1cc(-c2ccccc2)nnc1NCCN1CCOCC1	HTR2B	calcium signal	antagonist		6200
CC(C)(O)c1ccc(-c2nc3cc(NC(=O)c4ccc(-c5ccccc5)nc4)ccc3c(=O)[nH]2)cc1	TNKS2	enzyme activity	inhibitor		10.6
CN(C)CCNC(=O)c1ccc(-c2nc3ccc4[nH]ncc4c3c3c2CCCCC3)cn1	FLT3 ITD	enzyme activity	inhibitor		420
CN(C)c1cccc(Nc2nc(-c3ccncc3)nc3c2CNCC3)c1	TOP2A	enzyme activity	inhibitor		140000
CCCCCCC#Cc1cncc(-c2nnc(SCc3cc([N+](=O)[O-])cc([N+](=O)[O-])c3)n2C2CCNCC2)c1	mraY (Staphylococcus aureus, UniProt Q2FZ93)	enzyme activity	inhibitor		~100000
Cc1n[nH]c2ccc3nc(-c4ccc(C(=O)NCCN(C)C)cc4)c4c(c3c12)CCCCC4	Receptor-type tyrosine-protein kinase FLT3 (FLT3, Homo sapiens, UniProt P36888, D835Y)	enzyme activity	inhibitor		34
